Consider two compounds from ChEMBL document CHEMBL3272325, “Structure-activity relationships of dimeric Catharanthus alkaloids. 1. Deacetylvinblastine amide (vindesine) sulfate” (J Med Chem, 1978).

The structures appear in SMILES notation.

Common to all, as to format: functional
Common to all, as to conditions: route intraperitoneal

Test [1] in a line: Antitumor activity against mouse Ridgeway osteogenic sarcoma cells allografted in mouse at 1 to 2 mg/kg/day, ip. The procedure, abridged:
(§1)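 Sulfate salts given ip on days 1-9 against ROS and GLS in mice; tumor growth scored as percent inhibition versus controls (+++ = 75-100%, ++ = 50-75%, ± = under 25%).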

Test [2] can be described thus: Antitumor activity against mouse Gardner lymphosarcoma cell allografted in mouse at 1.0 to 2.0 mg/kg/day, ip. The procedure, abridged:
as §1

Test [3] is described as follows: Antitumor activity against mouse Gardner lymphosarcoma cell allografted in mouse at 0.2 to 0.3 mg/kg/day, ip. The procedure, abridged: (§2)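 Ridgeway osteogenic sarcoma and Gardner lymphosarcoma in mice, with sulfate salts given ip daily on days 1-9. Tumor growth inhibition versus controls scored in bands: +++ = 75-100%, ++ = 50-75%, ± = under 25%.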
Test [4] is described as follows: Antitumor activity against mouse Ridgeway osteogenic sarcoma cells allografted in mouse at 0.2 to 0.3 mg/kg/day, ip. The procedure, abridged:
as §2

The TGI is the reduction of tumour growth relative to the control group. Read a low TGI as little slowing of growth. Consider `CC[C@]1(O)C[C@@H]2C[C@H](c3cc4c(cc3OC)N(C)[C@H]3[C@@](O)(C(=O)NN)[C@H](O)[C@]5(CC)C=CCN6CC[C@]43[C@@H]65)c3[nH]c4ccccc4c3CCN(C2)C1`, for which the TGI in test [1] and in test [2] was below 25% in each case.
For the compound `CC[C@]1(O)C[C@H]2CN(CCc3c([nH]c4ccccc34)[C@@](C(=O)OC)(c3cc4c(cc3OC)N(C)[C@H]3[C@@](O)(C(=O)NN)[C@H](O)[C@]5(CC)C=CCN6CC[C@]43[C@@H]65)C2)C1`, the TGI in test [3] and in test [4] was 75% throughout.
